The text below walks through data of ChEMBL document CHEMBL3232916, “1-(4-Methoxyphenyl)-5-(3,4,5-trimethoxyphenyl)-1H-1,2,4-triazole-3-carboxamides: synthesis, molecular modeling, evaluation of their anti-inflammatory activity and ulcerogenicity” (Eur J Med Chem, 2014).

Data set [1] concerns Rattus norvegicus. The data set is described as follows: Antiinflammatory activity in albino rat assessed as inhibition of carrageenan-induced paw edema at 0.28 mmol/kg, po administered 30 mins before carrageenan challenge measured after 4 hrs relative to control. The data set is classed as functional. The procedure, abridged:
(§1)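 Male albino rats, n = 4 per group. Dosed orally as a suspension in 0.5% w/v CMC in water; controls received CMC alone. 0.1 mL of freshly prepared 1% carrageenan in saline was injected subplantar into the right hind paw 30 min after dosing, with saline in the left paw. Right paw thickness was read by Vernier caliper before and at 1–5 h. Result is % decrease in edema vs control, mean ± S.E.M.; one-way ANOVA.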

Data set [2] deals with Rattus norvegicus. The data set is described as follows: Antiinflammatory activity in albino rat assessed as inhibition of carrageenan-induced paw edema at 0.28 mmol/kg, po administered 30 mins before carrageenan challenge measured after 3 hrs relative to indomethacin. Particulars: read-out: INH. The data set is classed as functional. The procedure, abridged:
(§2)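 Calculated from the 3 h % edema inhibition in carrageenan paw edema (male albino rats, oral dosing in 0.5% CMC 30 min before 1% carrageenan subplantar injection). Expressed as % of the inhibition given by the reference drug in the same assay.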

Data set [3] has as its system Rattus norvegicus. The data set is described as follows: Ulcerogenic effect in albino rat assessed as morphology using hematoxylin and eosin staining at 0.28 mmol/kg, po by light microscopic analysis. Particulars: in vivo. It is filed as toxicity, organism-based. The method, boiled down: (§3)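 Stomach sections were dewaxed through graded alcohols to water and stained with haematoxylin for 5–7 min. They were differentiated 5–10 s in 1% HCl in 70% alcohol, then stained with 1% eosin for 10 min, with tap-water washes between steps. The sections were then examined by light microscopy for mucosal and glandular changes.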

Data set [4] deals with Rattus norvegicus. The data set is described as follows: Antiinflammatory activity in albino rat assessed as inhibition of carrageenan-induced paw edema at 0.28 mmol/kg, po administered 30 mins before carrageenan challenge measured after 5 hrs relative to control. The data set is classed as functional. The method, boiled down:
as §1

The subject of data set [5] is Rattus norvegicus. The data set is described as follows: Antiinflammatory activity in albino rat assessed as inhibition of carrageenan-induced paw edema at 0.28 mmol/kg, po administered 30 mins before carrageenan challenge measured after 1 hr relative to control. The data set is classed as functional. The procedure, abridged: as §1
The test system of data set [6] is Rattus norvegicus. The data set is described as follows: Antiinflammatory activity in albino rat assessed as inhibition of carrageenan-induced paw edema at 0.28 mmol/kg, po administered 30 mins before carrageenan challenge measured after 3 hrs relative to control. It is filed as functional. The procedure, abridged: as §1
Data set [7] concerns Rattus norvegicus. The data set is described as follows: Antiinflammatory activity in albino rat assessed as inhibition of carrageenan-induced paw edema at 0.28 mmol/kg, po administered 30 mins before carrageenan challenge measured after 2 hrs relative to control. The data set is classed as functional. The procedure, abridged: as §1
The test system of data set [8] is Rattus norvegicus. The data set is described as follows: Ulcerogenic effect in albino rat assessed as ulcer index at 0.28 mmol/kg, po. It is filed as toxicity, organism-based. Particulars: in vivo. The method, boiled down: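 Rat gastric ulcers were graded by area: level I <1 mm², level II 1–3 mm², level III >3 mm². Ulcer index = 1×(level I count) + 2×(level II) + 3×(level III). Reported as mean ± S.E.M., n = 4.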

Data set [9] concerns Rattus norvegicus. The data set is described as follows: Antiinflammatory activity in albino rat assessed as inhibition of carrageenan-induced paw edema at 0.28 mmol/kg, po administered 30 mins before carrageenan challenge measured after 3 hrs relative to celecoxib. It is filed as functional. Particulars: read-out: INH. The procedure, abridged:
as §2

Data set [10] can be described thus: Selectivity ratio IC50 for ovine COX1 to IC50 for human recombinant COX2.
For data set [11], the target named is T1, Prostaglandin G/H synthase 1 (Ovis aries, UniProt P05979).
T1 sequence (P05979 whole entry): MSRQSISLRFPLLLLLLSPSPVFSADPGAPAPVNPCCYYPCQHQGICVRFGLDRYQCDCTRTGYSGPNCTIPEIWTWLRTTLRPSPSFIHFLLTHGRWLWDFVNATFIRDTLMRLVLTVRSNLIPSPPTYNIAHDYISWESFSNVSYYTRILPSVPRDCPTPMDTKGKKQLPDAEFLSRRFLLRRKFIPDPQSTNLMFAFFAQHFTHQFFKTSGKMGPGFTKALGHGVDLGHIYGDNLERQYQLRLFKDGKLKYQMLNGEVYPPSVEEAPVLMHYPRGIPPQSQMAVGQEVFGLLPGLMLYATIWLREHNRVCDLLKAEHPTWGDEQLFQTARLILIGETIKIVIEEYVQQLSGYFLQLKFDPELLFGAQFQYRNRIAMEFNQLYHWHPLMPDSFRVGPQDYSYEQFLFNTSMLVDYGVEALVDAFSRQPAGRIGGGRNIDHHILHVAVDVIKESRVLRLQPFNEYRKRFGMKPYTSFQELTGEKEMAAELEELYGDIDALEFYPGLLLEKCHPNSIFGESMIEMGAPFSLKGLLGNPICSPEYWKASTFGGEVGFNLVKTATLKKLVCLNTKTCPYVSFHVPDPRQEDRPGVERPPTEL
The data set is described as follows: Inhibition of ovine COX1 assessed as prostaglandin F2alpha level.

Data set [12] deals with T2, Prostaglandin G/H synthase 2 (Homo sapiens, UniProt P35354).
T2 sequence (P35354 whole entry): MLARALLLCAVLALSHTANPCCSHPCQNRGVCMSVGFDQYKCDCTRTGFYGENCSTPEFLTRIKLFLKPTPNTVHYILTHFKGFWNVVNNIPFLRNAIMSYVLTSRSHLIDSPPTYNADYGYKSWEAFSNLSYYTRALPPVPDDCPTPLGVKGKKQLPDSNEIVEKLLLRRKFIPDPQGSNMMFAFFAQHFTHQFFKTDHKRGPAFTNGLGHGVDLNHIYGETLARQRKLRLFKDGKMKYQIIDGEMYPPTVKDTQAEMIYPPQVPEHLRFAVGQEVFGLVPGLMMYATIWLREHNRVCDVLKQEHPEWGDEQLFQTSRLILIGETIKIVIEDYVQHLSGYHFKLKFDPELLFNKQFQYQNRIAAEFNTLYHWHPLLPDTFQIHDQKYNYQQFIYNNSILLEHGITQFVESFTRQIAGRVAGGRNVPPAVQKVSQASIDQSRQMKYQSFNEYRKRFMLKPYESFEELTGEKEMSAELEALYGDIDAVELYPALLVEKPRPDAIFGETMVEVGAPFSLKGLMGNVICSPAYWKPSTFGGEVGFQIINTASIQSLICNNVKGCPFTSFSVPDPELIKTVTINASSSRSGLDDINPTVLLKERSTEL
The data set is described as follows: Inhibition of human recombinant COX2 assessed as prostaglandin F2alpha level.

The test system of data set [13] is Rattus norvegicus. The data set is described as follows: Ulcerogenic effect in albino rat assessed as loss of mucosal membrane using hematoxylin and eosin staining at 0.28 mmol/kg, po by light microscopic analysis. It is filed as toxicity, organism-based. Particulars: in vivo. The procedure, abridged:
as §3

Data set [14] relates to Rattus norvegicus. The data set is described as follows: Ulcerogenic effect in albino rat assessed as capillary inflammatory cells using hematoxylin and eosin staining at 0.28 mmol/kg, po by light microscopic analysis. Particulars: in vivo. The data set is classed as toxicity, organism-based. The method, boiled down:
as §3

Data set [15] has as its system Rattus norvegicus. The data set is described as follows: Ulcerogenic effect in albino rat assessed as apoptotic glandular epithelial cells using hematoxylin and eosin staining at 0.28 mmol/kg, po by light microscopic analysis. It is filed as toxicity, organism-based, Epithelial cell. Particulars: in vivo. The method, boiled down:
as §3

With `COc1ccc(-n2nc(C(=O)Nc3ccccc3C)nc2-c2cc(OC)c(OC)c(OC)c2)cc1`, the inhibition in vivo at 280 µmol/kg with Rattus norvegicus [1] was determined as 46%; in the data set on Rattus norvegicus [4] it was 47%; with Rattus norvegicus [5], 19%; in the data set on Rattus norvegicus [6], 50%; in the data set on Rattus norvegicus [7], 30%. In the data set on Rattus norvegicus [2], the paw edema inhibition relative to indomethacin at 280 µmol/kg is 64%. Also, in the data set on Rattus norvegicus [3], the Activity result is on record as “Non-toxic”. Moreover, the UI with Rattus norvegicus [8] is listed as 1.5. In the data set on Rattus norvegicus [9], the paw edema inhibition relative to celecoxib at 280 µmol/kg stood at 74%.

For `CNC(=O)c1nc(-c2cc(OC)c(OC)c(OC)c2)n(-c2ccc(OC)cc2)n1`, the inhibition in vivo at 280 µmol/kg in the data set with Rattus norvegicus [1] came out at 65%; in the data set on Rattus norvegicus [4], 50%; in the data set with Rattus norvegicus [5] it was 56%; in the data set on Rattus norvegicus [6], 74%; with Rattus norvegicus [7] it was 74%. Moreover, the paw edema inhibition relative to indomethacin at 280 µmol/kg with Rattus norvegicus [2] stood at 95%. Further, in data set [10], the Ratio IC50 stood at 0.67. Also, the UI in the data set with Rattus norvegicus [8] turned out to be 7.5. Also, the values for the IC50 in data set [11] and in [12] were 45.9 µM and 68.2 µM, respectively. For the same molecule, the paw edema inhibition relative to celecoxib at 280 µmol/kg in the data set on Rattus norvegicus [9] was determined as 109%.

For `COc1ccc(-n2nc(C(=O)NN)nc2-c2cc(OC)c(OC)c(OC)c2)cc1`, the inhibition in vivo at 280 µmol/kg in the data set with Rattus norvegicus [1] is 54%; in the data set on Rattus norvegicus [4] it was 56%; in the data set on Rattus norvegicus [5], 36%; in the data set on Rattus norvegicus [6], 57%; in the data set with Rattus norvegicus [7], 47%. Besides, in the data set with Rattus norvegicus [2], the paw edema inhibition relative to indomethacin at 280 µmol/kg is 73%. The Ratio IC50 in data set [10] is 0.86. In addition, the UI with Rattus norvegicus [8] came to 2. Besides, the IC50 amounted to 39.8 µM in data set [11] and 46.3 µM in data set [12]. Further, the paw edema inhibition relative to celecoxib at 280 µmol/kg in the data set on Rattus norvegicus [9] stood at 84%.

As for `COc1ccc2c(c1)c(CC(=O)O)c(C)n2C(=O)c1ccc(Cl)cc1` [INDOMETHACIN], the inhibition in vivo at 280 µmol/kg in the data set with Rattus norvegicus [1] worked out at 81%; in the data set on Rattus norvegicus [4], 86%; with Rattus norvegicus [5], 55%; in the data set with Rattus norvegicus [6], 78%; in the data set with Rattus norvegicus [7], 68%. Further, the Activity entry with Rattus norvegicus [13], in the data set on Rattus norvegicus [14] and in the data set on Rattus norvegicus [15] was “Toxic” each time. Moreover, in the data set on Rattus norvegicus [8], the UI is given as 41.
